Diaph act CS = compounds boosting diaphorase resazurin reduction – biochemical, uHTS, resorufin fluorescence, counter-screen for diaphorase-coupled primary assays, primary screen; Diaphorase/resazurin coupled assay, 16 min; active compounds read high; 1 = vehicle wells, 0 = NADH-free wells; hit rate 0.005% among 190,000; AID 1229, 2008; activation factor at 20 µM;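 active = diaphorase activity raised at least twofold by the compound at 20 µM; inactive = activation factor below 2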
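Material: bacterial diaphorase enzyme (C. kluyveri); amount: enzyme 0.07 U/mL final; reagent: NADH substrate 0.114 mM plus resazurin dye 0.1 mM, final; doses: single compound dose of 20 µM, 1% DMSO final; timing: 16 min enzyme reaction, ambient temperature; measured by: fluorescence of resorufin, 544 nm excitation, 590 nm emission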
ROMK primary = ROMK potassium channel modulators, primary screen, cell-based, thallium flux, MLSMR library | ATP-sensitive inward rectifier potassium channel 1 (Homo sapiens), P48048 | Tet-inducible ROMK, thallium flux fluorescence; actives lie on both sides | B-score at 10 µM | hit rate 2% among 130,000;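 active = signal ratio slope over the read window, or its plate-corrected B-score, at least 3 SD from the plate mean, either direction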;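 also: B-score of the F/F0 ratio slope over 7 to 12 s after thallium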
Target sequence (P48048 whole entry, looked up): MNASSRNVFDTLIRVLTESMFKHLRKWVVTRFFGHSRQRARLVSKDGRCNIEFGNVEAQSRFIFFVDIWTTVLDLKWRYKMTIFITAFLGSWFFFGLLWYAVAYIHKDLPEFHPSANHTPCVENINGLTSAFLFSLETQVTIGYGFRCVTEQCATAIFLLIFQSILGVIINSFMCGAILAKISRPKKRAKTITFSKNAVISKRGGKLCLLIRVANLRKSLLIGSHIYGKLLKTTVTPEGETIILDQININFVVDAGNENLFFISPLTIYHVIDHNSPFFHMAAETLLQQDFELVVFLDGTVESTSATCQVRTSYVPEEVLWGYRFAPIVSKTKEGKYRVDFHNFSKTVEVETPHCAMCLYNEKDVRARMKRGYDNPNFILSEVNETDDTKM
Lmaj promast = Leishmania major promastigote growth inhibition, primary screen | Leishmania major promastigotes, resazurin fluorescence viability | inhibition, % at 10 µM | hit rate 9% among 200,000 | AID 1063, 2008; in the data active = inhibition above about 50%;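 also: promastigotes grown with compound for 44 hours at 28 °C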
WT yeast gro inh = growth inhibition of WT strain, primary screen, mitochondrial fusion inhibitor project, WT and mutant strains, chemical genetic; mitochondrial fusion phenotypic screen; hit rate 2.1% among 190,000; AID 1362, 2008; inhibition, % at 10 µM; in the data active = inhibition above about 58%; tested in S. cerevisiae
Diaphorase inh = diaphorase inhibitors and chemical oxidizers, primary screen, counter-screen for diaphorase-coupled primary assays, biochemical, uHTS, resorufin fluorescence. hit rate 0.69% among 190,000. AID 1217, 2008. diaphorase resazurin-to-resorufin fluorescence, NADH, 16 min; bacterial (C. kluyveri) enzyme, not human. inhibition, % at 20 µM;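 active = primary screen inhibition at 20 µM above a set limit, cut at about 50% in these data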;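 also: plate controls were DMSO with full reaction for no effect and wells lacking NADH for full effect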
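System: Bacterial diaphorase enzyme (C. kluyveri) | Incubation: 16-min room-temperature incubation before reading | Benchmarks: No-NADH positive control and DMSO neutral control | Measured by: Resorufin fluorescence 544/590 nm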
KCC2 mod = KCC2 cotransporter modulators, thallium flux, primary screen, cell-based, HEK293 KCC2, FluoZin-2 fluorescence, MLSMR; Solute carrier family 12 member 5 (Homo sapiens), Q9H2X9; KCC2 cells, thallium flux FluoZin-2 fluorescence; B-score of Tl+ flux slope (higher = more flux/activation; lower = inhibition) at 10 µM; hit rate 2.2% among 190,000; AID 1456, 2008;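 active = thallium flux slope and its plate-corrected score both differing from the plate sample mean at a set confidence after two filtering rounds, in either direction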;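 also: slope of fluorescence scaled to starting intensity during 10 to 20 s after thallium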
The depositor's hits bear a star; nt = no result shown. Hits are enriched below; roughly 12% of the tested compounds scored in any of these assays.

SMILES	Diaph act CS	ROMK primary	Lmaj promast	WT yeast gro inh	Diaphorase inh	KCC2 mod
COc1cc(/C=C2/NC(=O)N(Cc3ccccc3F)C2=O)ccc1Oc1ccc([N+](=O)[O-])cn1	0.8	nt	80*	-3	15	-0.16
COc1ccc(F)cc1C(=O)C1CCCN(Cc2ccc(Oc3ncccn3)cc2)C1 (stereo not given)	0.9	nt	21	-2	7	0.27
CCC(=O)c1cc(F)c(N2CCN(S(=O)(=O)c3ccccc3)CC2)cc1C	0.8	0.61	64*	8	18	nt
CCn1c(SCC(=O)c2ccc(NC(C)=O)c(OC)c2)nnc1-c1ccc(NS(C)(=O)=O)cc1	0.9	-0.087	64*	-8	12	0.021
Cc1ccc(C)c(N2CCN(C(=O)c3ccc(CS(=O)(=O)c4ccccc4C)o3)CC2)c1	0.7	nt	9	57	30	0.0021
Cc1ccc(-c2cc(C(=O)NCc3ccccn3)c3ccccc3n2)cc1	0.8	nt	25	21	18	-0.1
CCOc1ccc(C(=O)NC(=S)N(Cc2ccccc2)Cc2ccccc2)cc1	0.8	nt	57*	12	15	nt
CC(C)NCC#CCOc1ccc(Cl)cc1	1	-0.88	6	18	-4	-0.98
O=c1cc2c(nn1Cc1ccc(Cl)cc1)-c1ccccc1CC2	0.9	-1.7	-1	59*	10	-3.7
COc1ccc(N2CCN(C(CNS(C)(=O)=O)c3ccco3)CC2)cc1 (stereo not given)	0.9	-0.052	-6	-5	15	1.2
CCCC(=O)c1cc(F)c(N2CCN(S(=O)(=O)c3ccccc3)CC2)cc1C	0.9	0.7	4	2	14	-0.41
O=C(CSc1ccc(-c2ccco2)nn1)NCc1ccc(F)cc1	0.8	nt	28	8	18	-1.1
Cc1ccc(CSc2nc3ccsc3c(=O)n2Cc2ccccn2)cc1	0.8	0.97	67*	59*	18	-0.2
c1csc(C(c2nnnn2C2CCCC2)N2CCCC3(CCCCC3)C2)c1 (stereo not given)	1	nt	40	70*	-4	-0.93
CCOC(=O)C1CCC(CN(Cc2ccccc2)S(=O)(=O)c2ccc([N+](=O)[O-])cc2)CC1 (stereo not given)	1.1	nt	22	71*	-5	-1.5
CCN(Cc1ccccc1)c1ccc(/C=C(\C#N)c2ccccn2)cc1	0.9	nt	1	11	14	-1.4
COc1ccc2[nH]c(C)c(CCN(Cc3cccs3)C(=S)Nc3cccc(F)c3)c2c1	0.9	nt	50*	-1	14	nt
O=C(NNc1nc2cc3c(cc2s1)OCO3)c1cccc(F)c1	1	0.7	55*	7	5	1.1
CN1CCN(S(=O)(=O)c2cnccc2N2CCN(c3cccc(Cl)c3)CC2)CC1	0.9	0.03	32	16	9	nt
CCC1CCCCN1C(=O)c1cc(-c2ccc(Cl)c(Cl)c2)on1 (stereo not given)	0.8	0.014	-5	74*	20	0.73
CCOC(=O)CC(=O)CSc1nc2c(cc1C#N)CCCCC2	0.8	-1.4	-1	14	22	-0.23
Nc1nc(SCC(=O)Nc2cccc(Oc3ccccc3)c2)n[nH]1	0.8	nt	56*	2	15	-1.6
COc1ccc(NC(=O)c2cc(-c3ccccc3)nc3c2c(C)nn3-c2ccccc2)c(OC)c1	0.9	-0.4	84*	-24	7	1.7
S=C(c1ccc(-c2ccc(Br)cc2)o1)N1CCCCC1	nt	-0.63	12	38	nt	-0.48
C=CCn1c(SCC(=O)c2c(N)n(C)c(=O)n(C)c2=O)nnc1-c1ccccc1F	1	-1.1	-5	-15	1	-0.69
SMILES	Diaph act CS	ROMK primary	Lmaj promast	WT yeast gro inh	Diaphorase inh	KCC2 mod
Cn1c(=O)c(C(=S)NC(=O)C2CC2)c(N)n(Cc2ccccc2)c1=O	0.3	1.2	29	17	66*	10*
CC(C)OC(=O)NCN1C(=O)C2C3C=CC(C3)C2C1=O (stereo not given)	0.9	nt	0	5	9	-0.31
Cc1ccc2nc(N(CCCN(C)C)C(=O)c3cc4ccccc4oc3=O)sc2c1	0.9	nt	67*	7	5	0.2
CCOC(=O)/C(=C\c1ccccc1)C(=O)c1cc(C(C)=O)c(Nc2ccccc2)s1	0.8	0.26	100*	30	24	-0.002
Cc1cc2ccccn2c1C(=O)c1ccncc1	0.9	nt	14	-11	14	-0.15
CCn1cc(Cl)c(C(=O)N2N=C(c3ccc4ccccc4c3)CC2c2ccccc2O)n1 (stereo not given)	0.8	-0.37	73*	-19	23	0.36
c1csc(C(c2nnnn2C2CCCCC2)N2CCN(c3nc4ccccc4s3)CC2)c1 (stereo not given)	0.9	-1.2	93*	24	9	-2.4

Screens from PubChem.
